Reference: PubChem BioAssay AID1216 (Sanford-Burnham Center for Chemical Genomics, 2008)
The whole screen tested about 190,000 compounds, of which about 660 (0.35%) were called active.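 The calls were made as follows: active = activation factor of 2 or more at 20 µM; inactive = the rest.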 What follows is part of a selection rich in actives, with near analogues and random picks from the rest.

target: Mannose-6-phosphate isomerase (Homo sapiens) (UniProt P34949); assay: human PMI activators, high substrate, primary screen, biochemical, fluorescence intensity, near-saturating mannose 6-phosphate (AID 1216); settings: coupled PMI enzyme assay, resazurin fluorescence, 20 min; at 20 µM; hits give high values; 1 = untreated enzyme, 0 = substrate-free blank
How it was run: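 assay system = human phosphomannose isomerase with PGI, G6PDH, diaphorase coupling enzymes | quantity = 15 ng/mL PMI | incubation = enzyme reaction with compound 20 min at room temperature | medium = HEPES pH 7.4 buffer with MgCl2 and Tween-20 | compound dosing = one concentration, 20 µM, in 1% DMSO | measured by = Diaphorase-driven resazurin-to-resorufin fluorescence, excitation 544, emission 590 nm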

Mannose-6-phosphate isomerase (Homo sapiens), sequence (P34949 whole entry, looked up): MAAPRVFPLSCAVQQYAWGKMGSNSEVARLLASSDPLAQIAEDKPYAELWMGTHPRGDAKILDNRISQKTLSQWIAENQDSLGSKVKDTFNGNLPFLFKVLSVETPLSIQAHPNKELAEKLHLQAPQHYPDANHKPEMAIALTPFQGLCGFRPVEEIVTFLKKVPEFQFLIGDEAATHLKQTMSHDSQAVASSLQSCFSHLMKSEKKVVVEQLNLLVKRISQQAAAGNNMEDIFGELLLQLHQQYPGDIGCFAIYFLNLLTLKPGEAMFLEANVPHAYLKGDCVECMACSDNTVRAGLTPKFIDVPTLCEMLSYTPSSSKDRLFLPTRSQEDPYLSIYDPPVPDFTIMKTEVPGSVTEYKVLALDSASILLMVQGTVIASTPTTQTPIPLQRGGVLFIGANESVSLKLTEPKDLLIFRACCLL

Activation factor, active:
O=S1(=O)CC/C(=N\Nc2ccc(F)cc2)c2ccsc21 2.6
O=C(CN1CCN(c2ccccc2F)CC1)c1ccc2c(c1)OCO2 2
O=C(NN=C1CCC(=NNC(=O)c2cccnc2)CC1)c1cccnc1 2
COC(=O)c1sc2[nH]c(=S)n(N)c(=O)c2c1C 2
Cc1ccc(N=C2NC(=O)/C(=C/C=C/c3ccco3)S2)cc1C 2
CCOC(=O)C1=C(C)NC(SC)=NC1c1ccccc1 (centres undefined) 2.7
Cc1ccc(NN=Nc2nc3c([nH]2)c(=O)n(C)c(=O)n3C)cc1 2
COC(=O)Cc1cc(=O)n(-c2nc3ccccc3s2)[nH]1 2
O=C1CC(NNc2ccccc2)C(=O)N1c1cccc(Cl)c1 (centres undefined) 2
COc1ccc(N/N=C2/CCCCC2=O)cc1 2
COc1cc(C(=O)OCc2ccc([N+](=O)[O-])cc2)cc(OC)c1OC 2
CSc1c(SCc2ccccc2)cnn(Cc2ccccc2)c1=O 2.4
O=C(NNc1cc(Cl)ccc1Cl)c1cccnc1Cl 2
O=c1oc2ccccc2cc1-c1cn(-c2ccccc2)c(=S)[nH]1 2.3
COc1ccc(C2CC(c3cccs3)=NN2c2nc(C)c(C(C)=O)s2)cc1OC (centres undefined) 2
Cc1cc(C)c2nc(SCC(=O)N(C)C3CCS(=O)(=O)C3)cc(C)c2c1 (centres undefined) 2

Activation factor, inactive:
O=C(NCc1ccccc1Cl)C1CCC(CNc2c(N3CCCCC3)c(=O)c2=O)CC1 (centres undefined) 1
CC1(C)OC(=O)C(=CSc2ccc(C(C)(C)C)cc2)C(=O)O1 1.1
COc1ccc(/C=C/C(=O)c2ccc(OC)cc2O)cc1 0.9
CCNC(=S)NNC(=O)c1ccc2ncccc2c1 1
CCO[C@@H]1OC(C(=O)NCc2nc3ccccc3[nH]2)=C[C@H](C2CCCCC2)[C@H]1CCCO 0.9
CCOC(=O)N1CCC(=NNC(N)=O)CC1 1
Cc1cc(Cl)ccc1C(=O)C1CCCN(C(=O)CCN2CCCO2)C1 (centres undefined) 1.1
O=C(CCCn1c(=O)c2sccc2n(CC(=O)NCC2CCCO2)c1=O)NCc1ccco1 (centres undefined) 0.9
O=C(CNC(=O)c1cc(=O)[nH]c2ccccc12)Nc1ccc(F)c(F)c1 0.9
COc1ccc(CNC2CCCCC2)cc1 1
Cc1cc(/C=C2/NC(=O)NC2=O)c(C)n1-c1cccnc1 0.9
O=C(NC1CCCC1)C(c1ccc(N2CCOCC2)cc1)N(C(=O)c1ccco1)c1ccccc1F (centres undefined) 0.9
CCc1cc2cc(OC)ccc2nc1SCC(=O)Nc1cc(OC)c(OC)cc1C(=O)O 0.8
COC(=O)C(NS(=O)(=O)c1ccc(F)cc1)c1ccccc1 (centres undefined) 0.9
CC(CC(=O)Nc1ccccc1)n1ccnc1 (centres undefined) 1
c1ccc2[nH]c(-c3nc4ccccc4[nH]3)nc2c1 1.1
COc1ccccc1NC(=O)C1=C(C)Nc2nc3ccccc3n2C1c1cccs1 (centres undefined) 1
O=C(N/C(=C\c1ccc(F)cc1)C(=O)N1CCCCCC1)c1ccccc1 0.9
Cc1ccc(S(=O)(=O)CCC(=O)OCc2ccccc2)cc1 1
O=C(O)c1ccc(N/N=C/c2cn(-c3ccccc3)nc2-c2cccs2)cc1 1.7
Cn1c(CO)cnc1SCc1ccccc1 1.1
Cc1ccc(N2C(=O)C(Cc3ccccc3)NC2=S)cc1 (centres undefined) 0.8
CC1=C(C)CC(C(=O)NNC(=O)c2csc3c2CCC(C(C)(C)C)C3)C(C(=O)O)C1 (centres undefined) 1
O=C(CC1C(=O)NCCN1CC(c1ccccc1)c1ccccc1)NCCc1cn[nH]c1 (centres undefined) 0.8
CC1CCN(C(=O)c2ccc(S(=O)(=O)Cc3cc(F)ccc3F)c([N+](=O)[O-])c2)CC1 0.8
COc1ccccc1N1N=C(c2cccs2)CC1c1ccccc1 (centres undefined) 1.2
Cc1c(-c2cccc(Cl)c2)nc2ccccc2c1C(=O)OCC(=O)N(C)C1CCS(=O)(=O)C1 (centres undefined) 1
COc1ccccc1N(C)S(=O)(=O)c1ccc(Cl)c(C(=O)N2CCC(C(N)=O)CC2)c1 1.1
Cn1cnnc1Sc1ccc(S(C)(=O)=O)cc1[N+](=O)[O-] 0.9
COc1ccc(C(=O)/C=C/c2ccc(OC3CSC3)cc2)cc1 0.9
COc1ccccc1N(CC(=O)Nc1ccc(C(F)(F)F)cc1)S(C)(=O)=O 1.1
CCOc1cc(N2CCOCC2)c(OCC)cc1NC(=O)c1ccc(C)s1 0.7
CCN(CC)CCN1C(=O)C(=O)/C(=C(/O)c2ccccc2)C1c1ccccc1F (centres undefined) 1
CCCSc1nc2c(c(=O)n(C)c(=O)n2C)n1Cc1ccc(C)cc1 1
Cc1ccc(NC(=O)N2CCSc3ccccc32)cc1 0.9
NC(=O)CC[C@@H]1NC(=O)[C@@H]2CCCN2C(=O)c2cc([N+](=O)[O-])cc(F)c2NCCC[C@@H](C(N)=O)NC1=O 1
N/C(=N\OS(=O)(=O)c1cccc([N+](=O)[O-])c1)c1ccncc1 1
CC(C)(C)C(=O)c1cnc(Nc2ccccc2)s1 1
CCOc1ccc(C2c3[nH]c4ccccc4c3CCN2Cc2cn(CC)nc2C)cc1 (centres undefined) 0.8
COc1cc(/C=N/O)ccc1OCc1ccc([N+](=O)[O-])cc1 1
CCOC(=O)C1=C(C)NC(=O)NC1c1ccccc1 (centres undefined) 1
Cc1ccc(Cl)cc1NC(=O)c1ccccn1 1
NS(=O)(=O)c1cccc(NC(=O)CN2CCCc3ccccc32)c1 1.1
COc1ccc(NC(=O)c2sc(N3CCOCC3)nc2-c2ccccc2)c(OC)c1 1
CCc1cccc(C)c1NC(=S)N(CCCN1CCN(C)CC1)Cc1cccs1 1
C(=N/Nc1cc(N2CCOCC2)nc(N2CCOCC2)n1)/c1ccccc1 0.4
Cc1ccnc(NC(=O)CCC(=O)N(CC(=O)NCc2ccccc2)Cc2ccco2)c1 0.9
O=C1CC(c2ccccc2)C(=O)N1c1cccc(O)c1 (centres undefined) 0.9
Cc1ccc(N2NC(=O)/C(=C/C=C/c3ccco3)C2=O)cc1C 1.2
O=C(CSc1nnc(-c2ccc([N+](=O)[O-])cc2)o1)Nc1ccccn1 1
CCOC(=O)C1=C(CN2CCCCCC2)NC(=O)NC1c1cccc([N+](=O)[O-])c1 (centres undefined) 0.9
O=c1[nH]cnc2c1c(-c1ccccc1)cn2-c1ccc(F)cc1 1
Cc1ccc(C2=NN(C(=O)COc3ncnc4ccccc34)C(c3ccco3)C2)cc1 (centres undefined) 0.8
Cc1cc(C(=O)N/N=C/c2ccc(N3CCOCC3)cc2)c(C)o1 1.1
O=C(CSc1ncccn1)NCCc1ccccc1 1
O=C(CCNC(=O)Cn1ccc2ccccc2c1=O)NCCC1=CCCCC1 1.1
COC(=O)Cc1nc2ccccc2[nH]1 1
Cc1nn(-c2ccc([N+](=O)[O-])cc2)c(N)c1-c1ccccc1 1
S=C(Nc1ccc(Br)cc1Cl)N1CCC2(CC1)OCCO2 0.9
Cn1cccc1/C=N/NC(=O)c1ccc(OC(F)(F)C(F)F)cc1 0.9
CCn1cc(-c2cc(C(=O)O)on2)c(C)n1 1.2
CCn1c(N)c(Br)c(=O)[nH]c1=O 1.1
O=C(/C=C/c1ccc(Cl)c([N+](=O)[O-])c1)c1cccnc1 1.1
CCOC(=O)/C(=N\Nc1cc(Cl)ccc1Cl)N1CCN(C)CC1 1
O=C(Nc1ccc([N+](=O)[O-])cc1)C1CC12CCC2 (centres undefined) 1.1
COc1cc(/C=C(/NC(=O)c2ccc(Cl)cc2Cl)C(=O)O)cc(OC)c1OC 1
C=CCN(C(=O)c1cc(C)cc(C)c1)C1(C(=O)Nc2ccccc2)CCN(C(C)C)CC1 1
C=CCn1c(C)cc(C2=NNC(=NCC)SC2)c1C 1.1
CC(CCO)Nc1nc2c([nH]1)c(=O)n(C)c(=O)n2C (centres undefined) 0.9
Cc1ccc(N(CCC(=O)O)S(=O)(=O)c2cccc(C(F)(F)F)c2)cc1 1.1
Nc1ncc(-c2cc3ccccc3oc2=O)s1 0.8
COc1ccc(Br)cc1/C=N/n1c(C)nnc1C 1
COC(=O)c1sc(=S)n(-c2ccccc2)c1N 0.9
COc1ccc(/C=N/N=C2/C(=O)Nc3ccccc32)cc1O 1
Cc1cc(SCC(=O)NCCN2C(=O)CSC2=O)nc2ccccc12 1.2
COc1cccc2cc(/C(C)=N/NC(=O)c3ccco3)oc12 1.1
O=C(NNC1CC(=O)N(c2cccc(Cl)c2)C1=O)c1cccnc1 (centres undefined) 1.2
CC1Cc2ccccc2N1C(=O)CSc1nnc(-c2ccc(S(=O)(=O)N3CCCC3)cc2)n1C (centres undefined) 0.4
COc1ccc(OC)c(NC(=O)CN(Cc2ccc(Cl)cc2)S(C)(=O)=O)c1 0.8
CSc1ncccc1C(=O)OCc1ccc(Br)cc1 1
COc1ccc(C(=O)CSc2nc(C)cc(C)n2)cc1[N+](=O)[O-] 0.9
CC(C)N(C(=O)Cn1cc(SCC(=O)N2CCCC2)c2ccccc21)C(C)C 1
CCOC(=O)Cn1c(N)c(C(=O)OC)sc1=S 1.1
CCN(CC)S(=O)(=O)c1cc([N+](=O)[O-])ccc1N=Nc1c(O)n(C)c2ccccc12 1.1
O=C(NNC(=O)c1cccnc1)Nc1ccccc1 1.1
O=[N+]([O-])c1ccc(N2CCN(S(=O)(=O)c3ccccc3)CC2)cc1N1CCc2ccccc2C1 0.9
CSc1cccc(NC(=S)N(Cc2ccccc2)Cc2ccccn2)c1 0.9
Cc1cc(C)cc(C(=O)NCC(=O)OCC(=O)N2CCCCC2)c1 1.2
